Columns and labels:
Mus musculus [1] = test: In vivo antitumor activity against P-388 leukemia in mice at the dose of 50 mg/kg.; format: functional
In short: (§1)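 P-388 leukemia in mice; compounds given as hydrochloride salts. Screening was done by the NCI Drug Research and Development Program. Result expressed as T/C (%).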

Nucleic Acid [2] = test: DNA binding property and activity expressed as Kn; format: nucleic-acid assay
In short: (§2)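 Absorbance read at the unbound-drug λmax after 5-min equilibration, against a buffer blank. K and n were obtained by nonlinear regression of absorbance against cumulative DNA volume, using a one- or two-site model.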

Nucleic Acid [3] = test: DNA binding property and activity expressed as K; format: nucleic-acid assay; in short: as §2
Mus musculus [4] = test: In vivo antitumor activity against P-388 leukemia in mice at the dose of 100 mg/kg.; format: functional; in short: as §1
Mus musculus [5] = test: In vivo antitumor activity against P-388 leukemia in mice at the dose of 200 mg/kg.; format: functional; in short: as §1
Mus musculus [6] = test: In vivo antitumor activity against P-388 leukemia in mice at the dose of 5 mg/kg.; format: functional; in short: as §1
Mus musculus [7] = test: In vivo antitumor activity against P-388 leukemia in mice at the dose of 40 mg/kg.; format: functional; in short: as §1

Row | Kn (Nucleic Acid [2]) [M⁻¹] | K (Nucleic Acid [3]) [M⁻¹] | Compound | T/C (Mus musculus [1]) [%] | T/C (Mus musculus [4]) [%] | T/C (Mus musculus [5]) [%] | T/C (Mus musculus [6]) [%] | T/C (Mus musculus [7]) [%]
1 | 29000 | 127000 | CCN(CC)CCCNC(=O)Cc1cc(O)c2c(c1O)C(=O)c1ccccc1C2=O.Cl | 108 |  |  |  | 
2 | 75000 | 289000 | CN(C)CCNC(=O)Cc1cc(O)c2c(c1O)C(=O)c1ccccc1C2=O.Cl |  | 118 |  |  | 
3 | 9400 | 78000 | CN(C)CCCNC(=O)c1ccc2c(c1O)C(=O)c1ccccc1C2=O.Cl | 118 |  |  |  | 
4 | 12900 | 92000 | CCN(CC)CCCNC(=O)c1ccc2c(c1O)C(=O)c1ccccc1C2=O |  |  |  |  | 
5 | 65000 | 259000 | CN(C)CCCNC(=O)Cc1cc(O)c2c(c1O)C(=O)c1ccccc1C2=O.Cl | 106 |  |  |  | 
6 | 9100 | 46000 | CCN(CC)CCNC(=O)c1ccc2c(c1O)C(=O)c1ccccc1C2=O |  |  |  |  | 
7 | 11000 | 59000 | CN(C)CCCNC(=O)c1ccc2c(c1)C(=O)c1ccccc1C2=O.Cl |  |  | 115 |  | 
8 | 10100 | 78000 | CCN(CC)CCCC(C)NC(=O)c1ccc2c(c1O)C(=O)c1ccccc1C2=O.Cl (stereo not given) |  |  |  | 106 | 
9 | 49000 | 308000 | CCN(CC)CCCC(C)NC(=O)Cc1cc(O)c2c(c1O)C(=O)c1ccccc1C2=O.Cl (stereo not given) |  |  |  |  | 125
10 |  |  | CCN(CC)CCNC(=O)c1ccc2c(c1)C(=O)c1ccccc1C2=O.Cl |  |  | 119 |  | 
11 |  |  | CCN(CC)CCCC(C)NC(=O)c1ccc2c(c1)C(=O)c1ccccc1C2=O.Cl (stereo not given) |  |  | 127 |  | 
12 | 100000 | 529000 | CCN(CC)CCNC(=O)Cc1cc(O)c2c(c1O)C(=O)c1ccccc1C2=O.Cl |  | 106 |  |  | 

From ChEMBL document CHEMBL1122035, “Preparation and evaluation of 2-substituted anthraquinones based on the anthracyclines” (1982)
